Data from ChEMBL document CHEMBL3272084, “Adamantane and protoadamantanealkanamines as potential anti-Parkinson agents” (J Med Chem, 1976).
Activity calls are given as the source filed them. The rule behind the calls is not given here.

Assays:
Mus musculus [1] = assay: Antidepressant activity in CFW mouse assessed as reversal of reserpine-induced hypothermia by measuring temperature index at 0.04 mmol/kg, sc measured every 30 mins up to 1.5 hrs; format: functional
Mus musculus [2] = assay: Antiparkinsonian activity in CFW mouse assessed as reversal of reserpine-induced catalepsy at 0.15 mmol/kg, sc measured every 30 mins up to 1.5 hrs; format: functional, organism-based
[3] = Acute toxicity in po dosed albino CFW mouse assessed as mortality measured over 48 hrs; format: organism-based; conditions: albino CFW, in vivo
Rattus norvegicus [4] = assay: Antiparkinsonian activity in Wistar rat assessed as reversal of reserpine-induced catalepsy at 0.15 mmol/kg, po measured every 30 mins up to 1.5 hrs; format: functional, organism-based
[5] = Acute toxicity in ip dosed albino CFW mouse assessed as mortality measured over 48 hrs; format: organism-based; conditions: albino CFW, in vivo
Mus musculus [6] = assay: Antidepressant activity in CFW mouse assessed as reversal of reserpine-induced hypothermia by measuring temperature index at 0.20 mmol/kg, sc measured every 30 mins up to 1.5 hrs; format: functional, organism-based
Mus musculus [7] = assay: Antiparkinsonian activity in CFW mouse assessed as reversal of reserpine-induced catalepsy at 0.20 mmol/kg, sc measured every 30 mins up to 1.5 hrs; format: functional, organism-based
Mus musculus [8] = assay: Antidepressant activity in CFW mouse assessed as reversal of reserpine-induced hypothermia by measuring temperature index at 0.15 mmol/kg, sc measured every 30 mins up to 1.5 hrs; format: functional
Mus musculus [9] = assay: Antidepressant activity in CFW mouse assessed as reversal of reserpine-induced hypothermia by measuring temperature index at 0.13 mmol/kg, sc measured every 30 mins up to 1.5 hrs; format: functional, organism-based
Mus musculus [10] = assay: Antiparkinsonian activity in CFW mouse assessed as reversal of reserpine-induced catalepsy at 0.13 mmol/kg, sc measured every 30 mins up to 1.5 hrs; format: functional, organism-based
Rattus norvegicus [11] = assay: Antiparkinsonian activity in Wistar rat assessed as reversal of reserpine-induced catalepsy at 0.13 mmol/kg, po measured every 30 mins up to 1.5 hrs; format: functional, organism-based
Mus musculus [12] = assay: Antidepressant activity in CFW mouse assessed as reversal of reserpine-induced hypothermia by measuring temperature index at 0.14 mmol/kg, sc measured every 30 mins up to 1.5 hrs; format: functional
Mus musculus [13] = assay: Antiparkinsonian activity in CFW mouse assessed as reversal of reserpine-induced catalepsy at 0.14 mmol/kg, sc measured every 30 mins up to 1.5 hrs; format: functional, organism-based
Mus musculus [14] = assay: Antiparkinsonian activity in CFW mouse assessed as reversal of reserpine-induced catalepsy at 0.17 mmol/kg, sc measured every 30 mins up to 1.5 hrs; format: functional, organism-based
Rattus norvegicus [15] = assay: Antiparkinsonian activity in Wistar rat assessed as reversal of reserpine-induced catalepsy at 0.14 mmol/kg, po measured every 30 mins up to 1.5 hrs; format: functional, organism-based
Mus musculus [16] = assay: Antidepressant activity in CFW mouse assessed as reversal of reserpine-induced hypothermia by measuring temperature index at 0.17 mmol/kg, sc measured every 30 mins up to 1.5 hrs; format: functional
Rattus norvegicus [17] = assay: Potency index, ratio of compound to amantadine for antiparkinsonian activity in po dosed Wistar rat assessed as reversal of reserpine-induced catalepsy; format: functional
Mus musculus [18] = assay: Antidepressant activity in CFW mouse assessed as reversal of reserpine-induced hypothermia by measuring temperature index at 0.09 mmol/kg, sc measured every 30 mins up to 1.5 hrs; format: functional
How it was run: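 Groups of five CFW mice received reserpine 4 mg/kg sc. After 2.5 h, rectal temperature was taken. The temperature index (TI) is the sum of the group's mean changes from its mean initial temperature at 30, 60 and 90 min. Scoring: 0 = no effect, 1 = TI 5–10, 2 = TI >10. A run was repeated if the reserpine control TI fell outside −5 to −15.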

Mus musculus [19] = assay: Antiparkinsonian activity in CFW mouse assessed as reversal of reserpine-induced catalepsy at 0.07 mmol/kg, sc measured every 30 mins up to 1.5 hrs; format: functional, organism-based
How it was run: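 Groups of five CFW mice were given reserpine 4 mg/kg sc, and catalepsy was assessed 2.5 h later. Reversal was scored 0–5: 0 no effect, 1 marginal, 2 significant, 3 marked, 4 approaching complete, 5 complete reversal.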

Mus musculus [20] = assay: Antidepressant activity in CFW mouse assessed as reversal of reserpine-induced hypothermia by measuring temperature index at 0.21 mmol/kg, sc measured every 30 mins up to 1.5 hrs; format: functional
Mus musculus [21] = assay: Antiparkinsonian activity in CFW mouse assessed as reversal of reserpine-induced catalepsy at 0.21 mmol/kg, sc measured every 30 mins up to 1.5 hrs; format: functional, organism-based
Rattus norvegicus [22] = assay: Antiparkinsonian activity in Wistar rat assessed as reversal of reserpine-induced catalepsy at 0.21 mmol/kg, po measured every 30 mins up to 1.5 hrs; format: functional, organism-based
Rattus norvegicus [23] = assay: Antiparkinsonian activity in Wistar rat assessed as reversal of reserpine-induced catalepsy at 0.08 mmol/kg, po measured every 30 mins up to 1.5 hrs; format: functional, organism-based

For `CNCCC12CC3CC(CC(C3)C1Cl)C2.Cl` (stereo not given), the Activity (Mus musculus [1]) was >10, the Activity (Mus musculus [2]) was “Active” and the LD50 at 48 h [3] was 1500 µmol/kg. The Activity (Rattus norvegicus [4]) was “Active” and the LD50 at 48 h [5] was 600 µmol/kg.

For `CNC1CC2CC3CC(C2)C1C3.Cl` (stereo not given), the Activity (Mus musculus [6]) was “inactive”, the LD50 at 48 h [3] was 2000 µmol/kg and the LD50 at 48 h [5] was 700 µmol/kg. For the same molecule, the Activity (Mus musculus [7]) was “Active”.

In the case of `CN1CCN(CC23CC4CC(CC(C4)C2O)C3)CC1.Cl` (stereo not given), the Activity (Mus musculus [8]) is reported as 5, the Activity (Mus musculus [2]) is reported as “inactive” and the LD50 at 48 h [3] is reported as 1200 µmol/kg. For the same molecule, the LD50 at 48 h [5] was 900 µmol/kg.

With `CN(C)CC1(O)CC2CC3CC(C2)C1C3.Cl` (stereo not given) the Activity (Mus musculus [6]) was “inactive”, the LD50 at 48 h [3] was 1600 µmol/kg and the LD50 at 48 h [5] was 1200 µmol/kg. For the same molecule, the Activity (Mus musculus [7]) was “inactive”.

For `CN(C)CC12CC3CC(CC(C3)C1Br)C2.Cl` (stereo not given), the Activity (Mus musculus [9]) was “inactive”, the LD50 at 48 h [3] was 1300 µmol/kg and the Activity (Mus musculus [10]) was “inactive”. The LD50 at 48 h [5] was 500 µmol/kg and the Activity (Rattus norvegicus [11]) was “Active”.

In the case of `CNCC1CC2CC3CC(C2)C1C3.O=C(O)/C=C\C(=O)O` (stereo not given), the Activity (Mus musculus [12]) is reported as 5, the LD50 at 48 h [3] is reported as 1000 µmol/kg and the Activity (Mus musculus [13]) is reported as “inactive”. The LD50 at 48 h [5] was 500 µmol/kg.

For `CNCC12CC3CC(CC(C3)C1Br)C2.Cl` (stereo not given), the Activity (Mus musculus [14]) was “Active”, the LD50 at 48 h [3] was 1000 µmol/kg and the Activity (Rattus norvegicus [15]) was “Active”. The Activity (Mus musculus [16]) was 5, the Ratio (Rattus norvegicus [17]) was 2 and the LD50 at 48 h [5] was 1000 µmol/kg.

Molecule `Cl.c1ccc(CCNC2CC3CC4CC(C3)C2C4)cc1` (stereo in doubt; 12) has an LD50 at 48 h [3] of 1000 µmol/kg, an Activity (Mus musculus [18]) of 5 and an LD50 at 48 h [5] of 300 µmol/kg.

For `c1ccc(CCNC2CC3CC4CC(C3)C2C4)cc1` (stereo in doubt; 13), the Activity (Rattus norvegicus [15]) was “Active” and the Activity (Mus musculus [19]) was “inactive”.

In the case of `NC12CC3CC(CC(C3)C1)C2` [AMANTADINE], the Activity (Mus musculus [20]) is reported as 5, the Activity (Mus musculus [21]) is reported as “inactive” and the Activity (Rattus norvegicus [22]) is reported as “Active”.

In the case of `Br.CN1CCN(CC23CC4CC(CC(C4)C2Br)C3)CC1` (stereo not given), the Activity (Rattus norvegicus [23]) is reported as “inactive”, the Activity (Mus musculus [9]) is reported as “inactive” and the LD50 at 48 h [3] is reported as 1200 µmol/kg. For the same molecule, the Activity (Mus musculus [10]) was “inactive” and the LD50 at 48 h [5] was 600 µmol/kg.
